Assay [1] can be described thus: inhibitors of TNFa-induced NFkB p65 translocation, primary screen, imaging, HUVEC, MLSMR starter and 10KST1 sets (AID 438;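 active = inhibition above 20% together with a positive visual image hit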;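 also: compound added about 3h40 before a 20 min TNFalpha stimulation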;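 as to inhibition: signal is the nuclear over cytoplasmic p65 intensity ratio per well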). The settings on record: HUVEC TNFa-induced p65 nuclear translocation; cell count: measured here: nuclei count (cytotoxicity indicator), at 2.08 µM; inhibition: at 2 µM, stronger effect = higher value, 0% TNFa-plus-vehicle, 100% no-TNFa wells.
Assay [2] can be described thus: inhibitors of E-selectin induction by TNFa, primary screen, imaging, HUVEC, immunofluorescence, MLSMR starter and 10KST1 sets (AID 487;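 active = visually confirmed hit in the image check and inhibition above 20%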;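 as to inhibition: signal is fraction of cell area covered by stained E-selectin grains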;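 as to nuclei count: 100% = median nuclei count of all wells on the same plate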). The settings on record: HUVEC TNFalpha-induced E-selectin immunofluorescence imaging, at 2 µM; inhibition: stronger effect = higher value; nuclei count: measured here: cell number, toxicity.
A short description of assay [3]: DUSP6 inhibitors restoring Erk phosphorylation by chemical complementation, primary imaging in DUSP6-transfected HeLa (AID 609;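 active = compounds giving at least 50% inhibition in the cell-based MKP-3 phosphatase rescue imaging test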;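 as to inhibition: phospho-Erk level distribution per well compared with pooled transfected vehicle control wells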). Particulars: HeLa MKP-3 transfected, phospho-Erk imaging KS statistic, at 10 µM, cells stimulated with TPA for 15 min.
For assay [4], the target named is Dual specificity protein phosphatase 6 (Homo sapiens) (UniProt Q16828). The description is as above. Particulars: HeLa MKP-3 transfected, phospho-Erk imaging KS statistic; at 10 µM; stronger effect = higher value; cells stimulated with TPA for 15 min.
Sequence of Dual specificity protein phosphatase 6 (Homo sapiens) (Q16828 whole entry, looked up): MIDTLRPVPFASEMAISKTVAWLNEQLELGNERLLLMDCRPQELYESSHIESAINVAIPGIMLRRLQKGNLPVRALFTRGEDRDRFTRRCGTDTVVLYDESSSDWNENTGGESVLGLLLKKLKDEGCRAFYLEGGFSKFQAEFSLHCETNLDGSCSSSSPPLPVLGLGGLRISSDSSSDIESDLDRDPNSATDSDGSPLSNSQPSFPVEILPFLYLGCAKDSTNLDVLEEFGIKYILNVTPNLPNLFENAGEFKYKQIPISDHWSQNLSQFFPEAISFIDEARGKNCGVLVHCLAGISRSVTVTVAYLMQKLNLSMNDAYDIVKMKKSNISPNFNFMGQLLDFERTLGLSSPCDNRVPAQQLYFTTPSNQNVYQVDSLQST
The target in assay [5] is Voltage-gated potassium channel subunit beta-2 (Rattus norvegicus) (UniProt P62483). Description: KvBeta enzyme negative modulators, primary screen, biochemical, NADPH fluorescence (AID 622;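 active = fluorescence slope higher than the sample average by over 3 SD, cut at about -0.22 in these data, passing the limit was not always enough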;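 also: slope of raw intensity against log time taken from 70 to 1610 s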). Particulars: recombinant KvBeta, 4-cyanobenzaldehyde reduction, at 10 µM, stronger effect = higher value.
Sequence of Voltage-gated potassium channel subunit beta-2 (Rattus norvegicus) (P62483 whole entry, looked up): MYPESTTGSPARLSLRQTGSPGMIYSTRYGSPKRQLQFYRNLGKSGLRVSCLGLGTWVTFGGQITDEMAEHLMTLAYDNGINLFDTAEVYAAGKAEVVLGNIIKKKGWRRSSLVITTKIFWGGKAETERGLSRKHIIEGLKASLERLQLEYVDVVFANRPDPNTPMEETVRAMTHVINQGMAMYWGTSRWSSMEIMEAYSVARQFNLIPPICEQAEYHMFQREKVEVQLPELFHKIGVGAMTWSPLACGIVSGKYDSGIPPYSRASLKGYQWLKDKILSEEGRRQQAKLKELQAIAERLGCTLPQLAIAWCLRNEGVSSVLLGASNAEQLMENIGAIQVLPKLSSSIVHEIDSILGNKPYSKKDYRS
For assay [6] the target is unchanged. The experiment in a line: KvBeta positive modulators, primary screen, biochemical, NADPH fluorescence (AID 623).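 Also: fluorescence intensity change per second fitted from 20 to 320 s.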 The settings on record: Recombinant KvBeta, NADPH fluorescence decrease slope, 10 min; at 10 µM; stronger effect = lower value.
For assay [7], the target named is Alpha-2C adrenergic receptor (Homo sapiens) (UniProt P18825). Description: modulators of alpha2C/GIRK thallium flux, primary screen, cell-based, HEK293 alpha2C/GIRK1/2 (AID 624;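 active = fluorescence slope after compound addition differing from the mean of all screened samples at 99.7% confidence, in either direction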;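 also: slope of fluorescence ratio to pre-addition baseline per second over 15 to 24 s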). The settings on record: thallium flux BTC fluorescence, at 10 µM, actives lie on both sides.
Sequence of Alpha-2C adrenergic receptor (Homo sapiens) (P18825 whole entry, looked up): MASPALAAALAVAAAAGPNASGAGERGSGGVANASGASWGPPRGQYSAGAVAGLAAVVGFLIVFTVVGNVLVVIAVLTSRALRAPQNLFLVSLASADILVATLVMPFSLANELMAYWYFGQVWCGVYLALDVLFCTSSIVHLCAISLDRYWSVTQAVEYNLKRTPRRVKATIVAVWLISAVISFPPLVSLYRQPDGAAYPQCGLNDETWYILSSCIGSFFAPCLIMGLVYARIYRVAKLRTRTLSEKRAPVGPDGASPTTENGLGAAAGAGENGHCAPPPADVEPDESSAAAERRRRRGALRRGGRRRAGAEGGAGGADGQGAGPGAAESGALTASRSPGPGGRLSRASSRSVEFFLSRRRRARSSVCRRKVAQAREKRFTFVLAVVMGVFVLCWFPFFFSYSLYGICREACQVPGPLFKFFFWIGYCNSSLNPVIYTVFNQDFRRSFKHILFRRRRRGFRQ
Assay [8] can be described thus: inhibitors of larval lipid processing in zebrafish, primary screen, whole organism, PED6 fluorescence, gall bladder and intestine (AID 686;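 active = a full or partial loss of lipid-probe fluorescence in the fish gall bladder, intestine or both, judged by eye; inactive = no fluorescence loss, or compound toxic to the fish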;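 also: larvae 5 to 7 days old with five fish per well; signal comes from phospholipase A2 cleavage of quenched PED6 carried via bile; overnight exposure to compound and PED6 before scoring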). The settings on record: Zebrafish larvae PED6 lipid processing, fluorescence scoring; screened at 20 µM (by protocol). A digest of the protocol:
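Also added: quenched phospholipase substrate PED6, 100 nM final, ingested by larvae; System: zebrafish larvae, 5-7 d; Quantity: 5 larvae per well; Compound: 20 µM single dose; Schedule: overnight compound and PED6 incubation; Read-out: visual per-well fluorescence inhibition score; Measured by: By-eye fluorescence microscopy; Medium: E3.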

Assay [9] is described as follows: inhibitors of Chlamydomonas gravitaxis, primary screen, whole organism, Chlamydomonas reinhardtii, WT vs cilia-less mutant, absorbance, 96-well (AID 463189;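 active = inhibition at or above 50% relative to wild type and mutant plate controls; inactive = inhibition below 50%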;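 also: 0% = wild type cc124 cells in DMSO and 100% = ciliumless bld1 mutant cells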). The settings on record: OD600 absorbance, 2 days, at 10 µM, stronger effect = higher value.
The mark [10] stands for this setting: measured here: cell density z-score.
[11] abbreviates: measured here: nuclear c-Myc green intensity z-score.
Where [12] appears, read: measured here: nuclear pErk red intensity z-score, stronger effect = higher value.

SMILES strings stand for the structures. Active and inactive are the calls of the source.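 The calls were made as follows, unless noted: active = NADPH fluorescence slope more negative than the mean of all samples by about 3 SD, 99.7% confidence; inactive = the rest.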

Consider `CN1CCN(CCCCOc2ccc(F)cc2)CC1`, for which, in [1], the cell count came out at 488. The inhibition – broadly, the relative decrease from the control value, in per cent – in assay [1] was -6.3% (inactive); in [2], -39.9% (inactive); in assay [4], 7.48% (inactive); in [9], 30.4% (inactive). The molecule also returned a nuclei count in assay [2] of 114%. Further, the z-score was 1.94 in assay [3] (setting [10]), -1.66 in [3] (setting [11]) and 1.15 in assay [3] (setting [12]). Besides, the fluorescence slope in [5] is -0.483 (inactive). In addition, the NADPH fluorescence slope in assay [6] was -0.00016 (inactive). Moreover, the slope in assay [7] was 0.00459 (inactive). In assay [8], the molecule was classed as inactive.

Consider `COc1ccc(OC)c(C2/C(=C(/O)c3ccc(C)cc3)C(=O)C(=O)N2Cc2ccco2)c1` (stereo unspecified), for which the cell count in assay [1] worked out at 561. Also, the inhibition in assay [1] was -1.8% (inactive); in [2] it was -18.5% (inactive); in assay [4], -7.86% (inactive); in assay [9], -7.49% (inactive). For the same molecule, in assay [2], the nuclei count is 143%. Moreover, the figures for the z-score in [3] (setting [10]), in assay [3] (setting [11]) and in assay [3] (setting [12]) were 1.28, 0.438 and 0.373, respectively. Moreover, the fluorescence slope in assay [5] is -0.568 (inactive). Besides, the NADPH fluorescence slope in [6] is -1.3e-05 (inactive). For the same molecule, in [7], the slope was 0.00557 (inactive). Moreover, in assay [8], the molecule was called inactive.

For the molecule `CC1(C)Cc2c(sc3[nH]c(=S)n(Cc4ccco4)c(=O)c23)CO1`, the cell count in assay [1] came out at 541. In addition, the inhibition in assay [1] was -15.5% (inactive); in assay [2], -74.4% (inactive); in assay [4], -2.69% (inactive); in assay [9], -12.6% (inactive). In addition, the nuclei count in assay [2] was 117%. For the same molecule, the results for the z-score in assay [3] (setting [10]), in assay [3] (setting [11]) and in [3] (setting [12]) were -0.898, -0.375 and -0.762, respectively. For the same molecule, the fluorescence slope in assay [5] is -0.361 (inactive). Further, the NADPH fluorescence slope in assay [6] was 2.2e-05 (inactive). Moreover, the slope in assay [7] is 0.0124 (active). Moreover, the molecule was called inactive in [8].

Regarding `CCOC(=O)c1[nH]c2ccc(OC)cc2c1C`, in assay [1], the cell count turned out to be 547. The inhibition in assay [1] is -3.8% (inactive); in [2], -0.1% (inactive); in assay [4] it was -12.3% (inactive); in assay [9], 1.77% (inactive). The same molecule displayed a nuclei count in assay [2] of 171%. Further, the z-score in assay [3] (setting [10]) is -0.421; in [3] (setting [11]) it was -0.589; in assay [3] (setting [12]), 0.677. Besides, the fluorescence slope in [5] was -0.361 (inactive). The NADPH fluorescence slope in [6] was -2.9e-05 (inactive). Moreover, the slope in [7] was 0.0043 (inactive). Besides, the call in assay [8] was inactive.

`N#CC12CCCCC1CC1CCCCC1(C#N)N2Cc1cccnc1` (stereo unspecified): the cell count in [1] came to 364. The inhibition is -10.3% (inactive) in [1], 3.8% (inactive) in assay [2], 17% (inactive) in assay [4] and 44.6% (inactive) in [9]. In assay [2], the nuclei count was determined as 97.2%. Besides, the z-score was 1.59 in [3] (setting [10]), -0.921 in assay [3] (setting [11]) and -1.61 in assay [3] (setting [12]). The fluorescence slope in assay [5] is -0.557 (inactive). For the same molecule, in [6], the NADPH fluorescence slope was -6.5e-05 (inactive). In addition, in assay [7], the slope was 0.00335 (inactive). Moreover, the molecule was called inactive in [8].

Take `Fc1cnc(N2CCOCC2)nc1NCc1ccccc1`: the cell count in assay [1] worked out at 649. The inhibition in [1] was -2.3% (inactive); in assay [2], 32.4% (inactive); in assay [4], 6.51% (inactive); in [9], 0.319% (inactive). In [2], this molecule gave a nuclei count of 156%. The z-score in [3] (setting [10]) was -0.315; in [3] (setting [11]) it was 0.582; in assay [3] (setting [12]), 0.114. For the same molecule, the fluorescence slope in assay [5] is -0.388 (inactive). In assay [6], the NADPH fluorescence slope is -5.9e-05 (inactive). Moreover, the slope in assay [7] was 0.00592 (inactive). In addition, the call in assay [8] was inactive.

Consider `CCCCc1c(C)nn(-c2nnc3c4ccccc4n(C)c3n2)c1C`, for which the cell count in assay [1] turned out to be 575. Moreover, the inhibition in [1] was -12.6% (inactive); in assay [2], -37.2% (inactive); in assay [4] it was 7.73% (inactive); in [9] it was 21.4% (inactive). This molecule also registered a nuclei count in [2] of 161%. Further, the z-score is -0.575 in assay [3] (setting [10]), 2.07 in [3] (setting [11]) and -0.403 in assay [3] (setting [12]). In assay [5], the fluorescence slope is -0.48 (inactive). In assay [6], the NADPH fluorescence slope was -5.6e-05 (inactive). The slope in assay [7] was 0.00441 (inactive). Also, the outcome in assay [8] was inactive.

With `Cc1cc(C)n(C(=O)CN2C(=O)CCC2=O)n1`, the cell count in [1] was 406. Moreover, the inhibition in [1] is -19% (inactive); in [2] it was -169% (inactive); in [4] it was -5.62% (inactive); in assay [9] it was 17.3% (inactive). In [2], the nuclei count came out at 155%. The z-score in [3] (setting [10]) is -0.373; in assay [3] (setting [11]), -0.831; in assay [3] (setting [12]) it was -0.956. Moreover, the fluorescence slope in [5] was -0.249 (inactive). Moreover, the NADPH fluorescence slope in [6] is 1.9e-05 (inactive). In [7], the slope was 0.00506 (inactive). In addition, the outcome in assay [8] was inactive.

For `C=CCOc1nc2c(c(=O)n(C)c(=O)n2C)n1Cc1ccccc1Cl`, in assay [1], the cell count came out at 617. Moreover, the inhibition in [1] was 0.6% (inactive); in [2], 39.7% (inactive); in assay [4], 16.8% (inactive); in assay [9], 1.08% (inactive). Besides, the nuclei count in [2] came to 155%. For the same molecule, the z-score in assay [3] (setting [10]) is -1.51; in [3] (setting [11]), -0.0292; in assay [3] (setting [12]), 0.274. The fluorescence slope in [5] is -0.515 (inactive). Also, the NADPH fluorescence slope in [6] is -0.000108 (inactive). Moreover, the slope in [7] was 0.0054 (inactive). In addition, in assay [8], the result was inactive.

Regarding `Cn1c(NCc2ccco2)nc2c1c(=O)n(Cc1ccc(Cl)c(Cl)c1)c(=O)n2C`, the cell count in assay [1] came to 615. Further, the inhibition in assay [1] was -3.6% (inactive); in assay [2], -47.4% (inactive); in assay [4], -1.12% (inactive); in [9] it was 48.3% (inactive). The same molecule came in with a nuclei count in [2] of 147%. Also, the z-score was -0.044 in [3] (setting [10]), 0.293 in [3] (setting [11]) and 1.11 in assay [3] (setting [12]). In [5], the fluorescence slope is -0.511 (inactive). Further, the NADPH fluorescence slope in assay [6] was -6.1e-05 (inactive). The slope in [7] is 0.00544 (inactive). Also, in assay [8], the outcome was inactive.

Take `COc1cc(OC)cc(C(=O)N2CCC(N3CCN(c4ccccc4)CC3)CC2)c1`: the cell count in [1] amounted to 382. Besides, the inhibition is -13.9% (inactive) in [1], -114% (inactive) in assay [2], 12.7% (inactive) in assay [4] and -4.18% (inactive) in assay [9]. The nuclei count in [2] was determined as 122%. Moreover, the z-score in assay [3] (setting [10]) was 1.61; in assay [3] (setting [11]), -0.715; in assay [3] (setting [12]) it was -0.404. In addition, the fluorescence slope in [5] is -0.342 (inactive). Moreover, in assay [6], the NADPH fluorescence slope was 5.8e-05 (inactive). Besides, the slope in assay [7] was 0.00556 (inactive). Also, the outcome in assay [8] was inactive.

On to `CN1CCC2(CC1)C1CN(C)CC=C1C(C#N)=C(N)C2(C#N)C#N` (stereo unspecified), for which the cell count in [1] turned out to be 542. For the same molecule, the inhibition in [1] is -8.9% (inactive); in assay [2], -165% (inactive); in assay [4], 2.46% (inactive); in assay [9], 11.5% (inactive). This molecule had a nuclei count in assay [2] of 198%. Also, the z-score was -1.09 in [3] (setting [10]), 0.771 in assay [3] (setting [11]) and 1.17 in [3] (setting [12]). Besides, the fluorescence slope in [5] was -0.349 (inactive). In addition, the NADPH fluorescence slope in assay [6] was -8.7e-06 (inactive). For the same molecule, in assay [7], the slope was 0.0029 (inactive). Further, the call in [8] was inactive.
